Assay outcomes from PubChem BioAssay.
An excerpt weighted towards active compounds, which were near 0.7% of everything screened.
Hep lipid drop: hepatic lipid droplet formation modulation | AML12 mouse hepatocytes, oleate lipid droplets, BODIPY imaging | inhibition, % at 6.5 µM | hit rate 0.4% among 240,000;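 active = lipid droplet intensity inhibited by at least 50%, with more than 500 cells counted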
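Test system: AML12 mouse liver cells; schedule: overnight exposure; technique: high-content imaging of BODIPY-stained droplets and DAPI nuclei; read-out: % inhibition of corrected integrated BODIPY droplet signal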
HSV replic up: increases HSV replication in cells. HSV replication augmentation in cells, fold increase. hit rate 0.005% among 220,000. maximum fold increase; in the data active = maximum fold increase above about 1.5; tested in PC3 cells
GSK3B inh: blocks human GSK3beta kinase activity | P49841 | GST-GSK3beta kinase, ADP-Glo luminescence, 60 min; stronger effect = lower value | activity score (negative = inhibition), % at 10 µM | hit rate 0.038% among 300,000 | AID 2097;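 active = more than half of replicate wells score below -50%, meaning over 50% inhibition versus plate controls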;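 also: 0% = median DMSO wells and -100% = median GW8510 positive control wells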
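Test system: GST-fused GSK3beta enzyme, cell-free | Quantity: 1.6 ng GST-GSK3beta enzyme per well | Reagent: 25 µM ATP with peptide substrate | Schedule: 60 min enzyme reaction, room temperature | Signal: Luminescent ADP-Glo measurement of ADP formed | Read-out basis: Score relative to plate controls | Control set: DMSO and 20 µM GW8510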
GSK3A inh: human GSK-3 alpha kinase inhibition; ADP-Glo luminescence, 60 min; inhibition, % at 10 µM; hit rate 0.1% among 320,000;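 active = more than half of replicates show inhibition above 20%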;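 also: GST-tagged GSK-3 alpha with peptide substrate and 25 µM ATP; 0% = DMSO neutral wells and 100% = GW8510 positive control wells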
STK33 inh: human STK33 kinase inhibition; Q9BYT3; purified STK33, MBP phosphorylation, ADP-Glo luminescence; inhibition, % at 10 µM; hit rate 0.073% among 320,000; AID 2661;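 active = inhibition at or above 25%, using the most active replicate where run in duplicate; inactive = inhibition below 25%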
Rce1 inhib: yeast Ras-converting enzyme inhibition | Q03530 | yeast membranes, quenched prenylated peptide cleavage fluorescence | calls only | hit rate 0.27% among 290,000 | AID 2563;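 active = fall in fluorescence gain of 50% or more versus controls, with final raw signal at or below 3038400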;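 also: plate controls were neutral control wells for no effect and wells lacking membranes for full effect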
Target sequence (Q03530 whole entry, looked up): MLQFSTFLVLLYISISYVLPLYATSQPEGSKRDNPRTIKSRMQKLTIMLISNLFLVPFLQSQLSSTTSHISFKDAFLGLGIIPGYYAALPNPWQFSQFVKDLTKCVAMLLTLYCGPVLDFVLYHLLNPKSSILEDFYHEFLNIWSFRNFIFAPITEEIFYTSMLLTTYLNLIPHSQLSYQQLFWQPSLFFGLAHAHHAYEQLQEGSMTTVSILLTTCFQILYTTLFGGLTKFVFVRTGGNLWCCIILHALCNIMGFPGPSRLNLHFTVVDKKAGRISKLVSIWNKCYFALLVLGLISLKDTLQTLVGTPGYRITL
Starred values were filed as active, the others as inactive; i = inactive; ? = inconclusive; · = no result shown; + = active, no number.

SMILES | Hep lipid drop | HSV replic up | GSK3B inh | GSK3A inh | STK33 inh | Rce1 inhib
CCOC(=O)C1CCCN(S(=O)(=O)c2ccc(S(=O)(=O)N3CCCC3)cc2)C1 (stereo unspecified) | · | · | -3.3 | -2.0 | -2.1 | i
COc1cc(-c2nnc(SCc3c(F)cccc3Cl)o2)cc(OC)c1OC | -25.0 | i | -2.8 | -2.3 | -1.8 | i
O=C(OC1C[C@@H]2CC3C[C@H](C1)N2CC3=O)c1c[nH]c2ccccc12 (stereo partly specified) | · | i | · | · | · | ·
CCC(=O)NS(=O)(=O)c1ccc(-c2c(-c3ccccc3)noc2C)cc1 | · | i | · | · | · | ·
Cc1ccc2nc3c(c(N)c2c1)CCN3C | -12.8 | · | -3.0 | 3.7 | -0.2 | +
COc1ccc(-c2c3c(cc(C)[n+]2[O-])oc2ccc(OC)cc23)cc1 | -6.2 | i | -43.5 | 33.9 | 0.7 | i
COCCNc1nc(N)c([N+](=O)[O-])c(Nc2ccc(F)cc2)n1 | 4.4 | · | -0.8 | 4.4 | -1.2 | i
CCOCC(=O)Nc1cc(Cl)ccc1C | 0.5 | i | -3.2 | -1.6 | -0.6 | i
CCN(CC)CCN(C(=O)c1ccc2ccccc2c1)c1nc2cc3c(cc2s1)OCO3 | 1.1 | · | 1.8 | -1.1 | -0.3 | +
Cc1nonc1C(=O)N/N=C/c1ccc(O)c(O)c1 | 2.6 | i | 4.8 | 5.2 | 3.4 | i
Cc1cc(O)ccc1NS(=O)(=O)c1ccc2c3c(cccc13)C(=O)N2 | -6.1 | · | -5.4 | 14.2 | 40.9* | ·
Cc1ccc(S(=O)(=O)NC(C)C(=O)OCC(=O)N(C)c2ccccc2)cc1 (stereo unspecified) | · | · | · | -2.4 | 1.2 | ·
COc1ccc(C2CC(c3cccs3)=NN2C(=O)CSc2nc3c(cnn3-c3ccccc3)c(=O)[nH]2)cc1 (stereo unspecified) | -34.3 | i | -3.5 | 0.3 | -0.7 | i
C/C(=N\O)c1ccc(Cl)c(Cl)c1 | 4.1 | i | 4.3 | -2.5 | 1.1 | i
Cc1c(C)c2ccc(OC(C)C(=O)NCCCN3CCOCC3)c(C)c2oc1=O (stereo unspecified) | 1.2 | · | -1.7 | -2.8 | -0.4 | +
COCCn1cc(C(=O)NCCN(C)C)c2c3ccccc3n(C)c2c1=O | 0.6 | · | 1.2 | -1.3 | -0.9 | +
O=C(NCCc1cccnc1)c1cc(COc2ccc(F)cc2Cl)on1 | 7.7 | · | -0.9 | 1.8 | 0.7 | +
O=C1NC2c3ccccc3C(=O)N2c2c1cnn2-c1ccccc1 (stereo unspecified) | 15.0 | i | -0.1 | 11.6 | 28.0* | i
N/C(=N\OC(=O)c1ccc2c(c1)OCO2)c1cccc([N+](=O)[O-])c1 | 1.7 | i | 1.5 | 0.1 | 3.6 | i
O=c1cc(-c2ccccc2Cl)oc2cc(O)cc(O)c12 | 0.9 | i | -2.7 | 2.7 | -0.5 | i
CCN(CC)c1ccc(Nc2nc(N3CCOCC3)c3ccccc3n2)cc1 | -36.6 | i | -0.3 | 1.0 | 27.9* | i
Cc1ccc(Nc2nc(N/N=C/c3c[nH]c4ccccc34)nc(N3CCOCC3)n2)cc1 | 125.7* | i | -2.3 | -1.2 | 0.7 | i
Cc1cc(N2CCOCC2)n2cc(-c3ccccc3)nc2n1 | -1.0 | i | 1.8 | 0.5 | -2.1 | +
COc1cc(/C=N/NC(=O)c2nnn(-c3nonc3N)c2-c2cccs2)ccc1O | -2.5 | · | 1.1 | 75.3* | 4.0 | i
COc1cc(CNCc2ccccc2)c(Br)cc1OC1CCCC1 | -2.9 | i | 0.1 | 1.4 | -0.8 | i
SMILES | Hep lipid drop | HSV replic up | GSK3B inh | GSK3A inh | STK33 inh | Rce1 inhib
COc1ccc(C2=NCCc3cc(OC)c(OC)cc32)cc1OC | -9.3 | i | 1.6 | 0.9 | 6.0 | i
CC1(C)CCCN(C(=O)c2ccc3c(c2NCCO)C(=O)c2ccccc2C3=O)C1 | 98.3* | i | 0.4 | 2.1 | 3.0 | i
CC(OC(=O)c1ccc2c(=O)n3c(nc2c1)CCC3)C(=O)NC1CCCCC1C (stereo unspecified) | 25.1 | · | -2.0 | 0.4 | -0.7 | +
CCCNCC1COc2ccccc2O1 (stereo unspecified) | 16.8 | i | -52.4* | 5.8 | -0.5 | i
Cn1c(N)c(C(=O)COC(=O)c2ccccc2C(=O)c2ccc(Cl)c([N+](=O)[O-])c2)c(=O)n(C)c1=O | · | · | · | -0.6 | 0.0 | ·
COc1ccc(-n2nc(C(=O)NCC(=O)NCc3ccc(F)cc3)c3ccccc3c2=O)cc1 | 6.2 | · | -1.8 | 0.5 | 0.6 | +
CN(C)C(=O)COC(=O)c1ccccc1NC(=O)c1ccco1 | 4.4 | i | 0.3 | -2.6 | -1.8 | i
CN(C(=O)c1ccc2c(c1)SC1=NS(=O)(=O)CCN12)C(c1ccccc1)c1ccccc1 | -5.8 | i | 2.0 | 1.1 | -0.2 | +
CCCN1C=CC(=C2C(=O)c3ccccc3C2=O)C=C1 | -3.4 | i | 0.1 | 9.5 | 30.7* | i
COc1ccc(Nc2ccccc2C(=O)O)cc1 | 7.2 | i | 6.0 | -3.1 | -1.0 | i
CCC(O)CNc1nc(SC)nc2sc3c(c12)CCN(C)C3 (stereo unspecified) | -0.9 | i | -0.1 | 87.8* | 8.5 | ?
Cc1ccc(S(=O)(=O)N(C)CC(=O)N/N=C/c2ccc(C)o2)cc1 | -6.1 | i | -1.0 | 7.1 | -0.3 | i
COc1ccc(NC(=O)C(=O)c2cn(CC(=O)N3CCOCC3)c3ccccc23)cc1OC | -10.2 | · | 1.2 | 0.8 | 0.1 | i
O=c1[nH]c2ccc([N+](=O)[O-])cc2nc1/C=C(\O)c1ccccc1 | -3.2 | 1.65* | 1.9 | 0.0 | -1.5 | i
CC1(c2ccncc2)Nc2ccccc2-c2nc3ccccc3n21 (stereo unspecified) | 2.4 | i | 0.3 | -3.4 | 0.4 | +
COCCn1c(SCC(=O)Nc2ccc(Cl)cn2)nc2ccccc21 | 15.0 | i | -76.3* | 13.4 | -0.7 | i
COc1ccc2c(c1)C1(Nc3ccccc3-c3nc4ccccc4n31)C(=O)N2 (stereo unspecified) | -26.4 | i | -2.7 | -0.5 | -0.1 | i
COc1ccc(-n2nc(C(=O)NCC(=O)N3CCN(Cc4ccccc4)CC3)c3ccccc3c2=O)cc1 | 1.2 | · | 4.0 | -0.8 | -0.9 | +
Cc1nc2ccc(S(=O)(=O)NCC(=O)NCCc3ccc(Cl)cc3)cc2s1 | 4.3 | · | 1.2 | 0.8 | 0.0 | i
CN1C(=O)/C(=C/c2cccc(Cl)c2)Sc2ccc(C(=O)N3CCOCC3)cc21 | -14.2 | · | 3.2 | -1.6 | -1.9 | +
CCCn1nc(NC(=O)C(C)(C)C)c2cc3cc(OC)ccc3nc21 | 11.7 | · | -41.8 | 65.5* | 1.0 | i
CCCCn1c(=O)[nH]c(=O)c2c1nc(-c1ccc(OC)c(Br)c1)n2CC(C)C | 1.9 | · | -3.0 | 2.0 | -0.4 | +
CCN(CC)CCNC(=O)c1ccc(NC(=O)c2ccccc2-c2ccc(C(F)(F)F)cc2)cc1 | -43.3 | · | -2.5 | -0.2 | -1.9 | i
